Compound activity as filed in PubChem.
Shown are actives, neighbours in structure and some others; about 4.5% of the full set was active somewhere.
TAAR1 antag – human TAAR1 antagonists, primary screen, Fluo-8 calcium fluorescence, CHO RD-HGA16 cells. Trace amine-associated receptor 1 (Homo sapiens), Q96RJ0. antagonist. inhibition, % at 3 µM. actives 1.5% (n = 360,000). AID 624466, 2012;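 active means inhibition above a per-plate cutoff, the mean inhibition of test compounds on that plate plus 3 SD, cut at about 49% in these data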;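 further: 0% = DMSO plus EC80 beta-PEA response and 100% = DMSO alone without agonist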
Target sequence (Q96RJ0 whole entry, looked up): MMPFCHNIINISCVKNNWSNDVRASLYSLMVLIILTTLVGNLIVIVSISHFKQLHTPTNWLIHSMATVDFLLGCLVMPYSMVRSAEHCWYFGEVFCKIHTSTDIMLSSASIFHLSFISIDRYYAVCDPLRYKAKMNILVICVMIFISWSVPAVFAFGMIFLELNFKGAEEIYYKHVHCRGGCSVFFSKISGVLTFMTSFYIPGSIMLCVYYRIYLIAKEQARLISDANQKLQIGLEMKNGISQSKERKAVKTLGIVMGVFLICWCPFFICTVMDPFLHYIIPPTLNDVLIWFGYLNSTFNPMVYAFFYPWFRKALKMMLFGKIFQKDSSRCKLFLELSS
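Test system – hTAAR1-expressing CHO RD-HGA16 cells, Gα16-coupled · Reagent – β-PEA at EC80 concentration, post-compound challenge · Compound dosing – 3 µM, single point · Timing – 140 s kinetic read after compound, 140 s after agonist · Detection – Fluo-8 intracellular calcium dye fluorescence, real-time kinetic reads · Control set – DMSO and EC80 PEA controls · Repeats – n of 1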
OX1R antag-1 – antagonists of human orexin 1 receptor (OX1R); OX1R-expressing cells, FRET antagonist read-out; AID 485270, 2010; Orexin/Hypocretin receptor type 1 (Homo sapiens), O43613; inhibition, % at 6.6 µM; actives 1.8% (n = 330,000); in the data active means inhibition mostly above about 38%, no sharp cut-off; inactive means mostly below about 40%;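 further: 0% = agonist challenge alone and 100% = reference antagonist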
OX1R antag-2 – OX1R (HCRTR1) antagonists, primary screen, fluorescence, CHO/OX1R cells, Fluo-8 calcium, orexin A. Orexin/Hypocretin receptor type 1 (Homo sapiens), O43613. Fluo-8 calcium fluorescence. inhibition, % at 5 µM. actives 0.43% (n = 330,000);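 active means inhibition above its plate's threshold, mean inhibition of all tested compounds on the plate plus 3 SD, cut at about 37% in these data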;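 further: 0% = orexin A challenge wells and 100% = SB-334867-A antagonist wells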
TAAR1 agonist – human TAAR1 agonists, primary screen, Fluo-8 calcium fluorescence, CHO RD-HGA16 cells; vehicle wells 0%, saturating PEA agonist 100%; activation, % at 3 µM; actives 0.99% (n = 360,000);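 active means activation above the mean activation of all test compounds in the run plus 3 SD, cut at about 38% in these data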
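System: CHO-derived RD-HGA16 cells with stable Gα16 and human TAAR1 / Times: 17-24 h plating, Fluo-8 75 min 37 °C, 30 min RT / Technique: calcium-sensitive Fluo-8 signal, excitation 470-495, emission 515-575 nm / Measure: % activation relative to PEA EC100 response / Benchmarks: DMSO and PEA EC100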
CHO parental Ca – ATP-evoked calcium signal inhibitors, parental CHO, primary screen, counter-screen for OX1R antagonist project, cell-based, fluorescence, Fluo-8 calcium dye. actives 0.63% (n = 330,000). inhibition, % at 5.6 µM. parental CHO-K1, ATP-induced calcium, Fluo-8 fluorescence;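 active means inhibition above that plate's mean sample inhibition plus 3 SD, cut at about 26% in these data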;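 further: 0% = ATP-challenged DMSO wells and 100% = DMSO wells without ATP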
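Assay system: untransfected parental CHO cell line. Also added: ATP agonist challenge. Dosing: one dose, 5.6 µM nominal. Measured by: Fluo-8 fluorescence. Read-out: % inhibition. Benchmarks: ATP wells versus no-ATP DMSO wells. Repeats: no replicates.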
GPR7 antagonist – GPR7 receptor antagonists, primary screen, cell-based, fluorescence, single concentration; Neuropeptides B/W receptor type 1 (Homo sapiens), P48145; GPR7-expressing cells, fluorescence antagonist assay; inhibition, % at 4.4 µM; actives 1.1% (n = 290,000); AID 1861, 2009; in the data active means inhibition above about 16%, passing the limit was not always enough;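 further: cells stimulated with the agonist NPW; 0% = agonist with vehicle and 100% = vehicle without agonist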
Target sequence (P48145 whole entry, looked up): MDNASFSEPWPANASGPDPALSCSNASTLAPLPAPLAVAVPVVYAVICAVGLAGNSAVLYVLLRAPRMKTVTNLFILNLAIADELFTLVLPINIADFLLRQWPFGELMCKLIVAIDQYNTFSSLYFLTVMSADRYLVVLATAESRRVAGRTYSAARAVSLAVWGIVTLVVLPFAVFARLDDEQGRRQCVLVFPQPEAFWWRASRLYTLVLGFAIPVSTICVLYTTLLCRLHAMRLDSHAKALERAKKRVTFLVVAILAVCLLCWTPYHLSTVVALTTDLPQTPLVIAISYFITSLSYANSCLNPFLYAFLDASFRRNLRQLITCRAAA
OX1R HTRF confirm – OX1R (HCRTR1) antagonists, confirmation, cell-based, HTRF | OX1R-expressing cells, HTRF antagonist assay | shares compounds with OX1R antag-1 | actives 49% (n = 1,800) | inhibition, % at 6.6 µM; in the data active means inhibition above about 55%;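 further: CHO cells expressing OX1R stimulated with orexin A at about EC80; 0% = agonist challenge alone and 100% = reference antagonist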
CHO-K1 HTRF – signal inhibition in parental CHO-K1 cells, counter-screen for OX1R antagonist project, cell-based, HTRF. shares compounds with OX1R antag-1. HTRF counterscreen. inhibition, % at 6.6 µM. actives 48% (n = 1,800). AID 493232, 2011; in the data active means inhibition above about 17%;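 further: 0% = agonist challenge with vehicle and 100% = vehicle alone without agonist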
* = called active by the depositor; x = no result shown.

SMILES	TAAR1 antag	OX1R antag-1	OX1R antag-2	TAAR1 agonist	CHO parental Ca	GPR7 antagonist	OX1R HTRF confirm	CHO-K1 HTRF
COc1cc(SC)ccc1C(=O)OCc1nc2ccsc2c(=O)[nH]1	19	39	-18	5	-21	x	x	x
CCOC(=O)C1CCN(C(=O)C2CCN(C(=O)c3ccc([N+](=O)[O-])cc3)CC2)CC1	x	81*	-9	x	-7	15	34	26*
C[C@@H]1CN(c2ccc(N3CCN(C(=O)OC(C)(C)C)C[C@@H]3C)cc2C#N)CCN1Cc1ccccc1	30	x	x	-1	x	x	x	x
Clc1ccccc1C1CC(c2ccccc2)Nc2ncnn21 (stereo not drawn)	2	79*	-16	4	-7	-5	22	1
CN(C)CCCNc1ccc(S(N)(=O)=O)cc1[N+](=O)[O-]	4	122*	2	7	-4	-7	39	55*
CCCc1nnc(N2C(=O)c3cccc4cccc(c34)C2=O)s1	-6	103*	-17	3	-2	10	40	37*
COC(=O)c1sccc1NC(=O)COc1ccccc1Cl	28	79*	-101	2	-35	0	56*	6
O=C(/C=C/c1ccc([N+](=O)[O-])cc1)Nc1cccnc1	5	95*	8	12	-14	1	44	27*
COc1cccc(C(C)(O)c2nc(-c3ccoc3)cs2)c1 (stereo not drawn)	5	x	x	2	x	x	x	x
CCOC(=O)C1(C)CCCN(C(=O)CCc2ccccc2)C1 (stereo not drawn)	-22	x	x	3	x	x	x	x
N#CC1=C(N)Oc2c(oc(CO)cc2=O)C1c1cccs1 (stereo not drawn)	-7	77*	-11	1	-11	-14	18	22*
CCCCC[n+]1ccn(C2=C([O-])c3ccccc3C(=O)/C2=N\S(=O)(=O)c2ccccc2)c1	-3	100*	-30	2	-31	6	47	52*
CC1(c2nnnn2C2CCCC2)CCC(=O)N1c1ccc2c(c1)OCCO2 (stereo not drawn)	-17	x	x	2	x	x	x	x
O=C(CSc1cccc2cccc(Cl)c12)NC1=NCCS1	10	112*	2	6	-6	3	35	9
C=CCNc1sc(C(=O)c2ccccc2)c(N)c1-c1nc2ccccc2s1	x	93*	-8	x	-18	1	35	7
COc1ccc2oc(=O)c(-c3nnc(NCc4ccco4)s3)cc2c1	10	24	-26	9	-9	-4	x	x
O=C(CCN1C(=O)c2cccc3cccc(c23)C1=O)NC1CCS(=O)(=O)C1 (stereo not drawn)	-19	79*	3	2	-17	-3	36	54*
CC1(C)OC(=O)C2=C(CC(CCc3ccccc3)OC2c2ccc(F)cc2)O1 (stereo not drawn)	33	x	x	1	x	x	x	x
C[C@H](CO)N1C[C@H](C)[C@H](CN(C)Cc2cccc(F)c2)Oc2ncc(C3=CCCC3)cc2C1=O	-14	x	x	0	x	x	x	x
Cc1nnc(N/N=C\c2ccc(-c3cccc(C(=O)O)c3)o2)n1N	-4	115*	-1	16	1	-3	48	33*
O=C(CNC(=O)c1ccccc1)c1ccccc1	10	85*	-18	5	-11	x	15	-4
CCn1c(SCc2nc(-c3ccccc3)no2)nnc1-c1cccs1	-5	31	-8	9	-25	18	x	x
CCCCN(C)Cc1c(O)ccc2c(-c3ccccc3)cc(=O)oc12	-6	85*	-38	4	-25	-12	37	15
COc1ccc(CNc2nc(SCC(=O)NCc3ccco3)nc3ccccc23)cc1	-16	79*	7	3	-2	-1	24	1
CCn1c(O)c(/C=C2\C=Nc3ccccc32)sc1=O	21	86*	16	2	-20	-9	86*	6
SMILES	TAAR1 antag	OX1R antag-1	OX1R antag-2	TAAR1 agonist	CHO parental Ca	GPR7 antagonist	OX1R HTRF confirm	CHO-K1 HTRF
O=[N+]([O-])c1ccc(-n2cccn2)c(-c2nn[nH]n2)c1	1	108*	-13	5	-14	-8	37	54*
Cc1ccc2nc3c(cc(C#N)c(=O)n3-c3nccs3)c(=O)n2c1	3	169*	-13	6	-4	-6	90*	77*
CN(C(=O)c1ccc(NC(=O)Cc2cccc(NC(=O)C3CCN(C(=O)C4CCCC4)CC3)c2)cc1)C1CC1	-17	x	x	1	x	x	x	x
Cc1cnc(NC(=O)c2ccc3c(c2)OCCO3)s1	-3	-3	12	8	-3	x	x	x
FC(F)c1nc2nc(Cl)c(Cl)nc2[nH]1	-20	x	x	3	x	x	x	x
CN(CC(=O)Nc1ccccc1Br)C(=O)c1ccccc1-c1nc2ccccc2s1	15	84*	3	0	-22	13	71*	4
COc1ccccc1CNC(=O)COC(=O)c1cnc(C)cn1	-2	x	x	2	x	x	x	x
COC(CNC(=O)C1CCN(S(=O)(=O)c2cccc3nsnc23)CC1)OC	-19	36	-8	3	1	-8	x	x
O=C(CCN1C(=O)c2cccc3cccc(c23)C1=O)N1CCOCC1	-9	80*	-13	2	3	-1	45	64*
CCN(CC(=O)NCc1cccs1)CC(=O)Nc1c(Cl)ccc(C)c1Cl	21	6	-11	5	-27	x	x	x
Clc1cccc(/C=N\Nc2nccs2)c1	-14	82*	-11	17	-28	-2	19	-11
CC(C)(C)CNc1cc(N2CCCC2)ccc1[N+](=O)[O-]	x	9	-14	x	-14	-7	x	x
COc1cc(/C=C(\CC(=O)O)c2nc3ccccc3s2)ccc1OCC(=O)Nc1ccccc1F	2	x	x	-3	x	x	x	x
O=C(/C=C/c1ccccc1)Nc1cccc(C(=O)NCc2ccccc2)c1	-6	x	x	2	x	x	x	x
CC(=O)N(C)C[C@@H]1OCc2ccccc2-c2c(n(C)c3ccccc23)C(=O)N([C@@H](C)CO)C[C@@H]1C	-13	x	x	0	x	x	x	x
